Sampled rows, rich in hits. Any-hit rate of the full collection: about 2.9%.
A3A deaminase: inhibitors of human APOBEC3A DNA deaminase; P31941; recombinant A3A, FAM/TAMRA ssDNA deamination fluorescence; 330,000 compounds, 0.41% hits; AID 493011; inhibition, % at 20 µM;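 active = at least 40% inhibition at 20 µM here, with at most 30% in a related deaminase screen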;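 also: plate controls were A3A with DMSO for no effect and wells lacking A3A enzyme for full effect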
Target sequence (P31941 whole entry, looked up): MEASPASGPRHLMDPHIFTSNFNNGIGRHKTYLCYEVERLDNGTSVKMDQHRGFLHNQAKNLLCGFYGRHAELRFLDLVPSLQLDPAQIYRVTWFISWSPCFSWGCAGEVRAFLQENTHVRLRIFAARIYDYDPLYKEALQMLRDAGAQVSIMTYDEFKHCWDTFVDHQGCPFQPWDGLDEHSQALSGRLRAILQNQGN
NS3 helicase inh: HCV NS3 helicase inhibition; NS3 helicase DNA unwinding, Cy5 molecular beacon fluorescence; inhibition, % at 10.9 µM; 290,000 compounds, 0.56% hits;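 active = inhibition above the mean of all tested compounds plus 3 SD, set per campaign, cut at about 35% in these data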;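 also: 0% = DMSO wells and 100% = thioflavine S control wells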
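Measured by: Cy5 fluorescence, 0 and 60 min reads / Assay system: NS3 helicase fragment of HCV / Control set: low DMSO, high thioflavine S at 110 µM / Times: 1 h reaction at 25 °C, ATP-initiated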
HCV core dimer: blocks dimerization of HCV core protein. TR-FRET GST/Flag-core106 dimerization, 1536-well. inhibition, % at 5 µM. 300,000 compounds, 0.33% hits;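 active = inhibition above the mean of all tested compounds plus 3 SD, set per screening campaign, cut at about 45% in these data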
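System: GST/Flag-tagged HCV core106 proteins. Incubation: compound-protein-antibody incubation 4 h at 22.5 °C. Technique: HTRF with 340 nm excitation, 617/671 nm emission. Medium: KF-containing HEPES buffer, pH 7.45, DTT, CHAPS, BSA. Read-out: inhibition (%) from 671 over 617 nm ratio. Also added: Eu(K)-anti-GST 90 ng/mL plus XL665-anti-Flag 1 µg/mL.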
APOBEC3G inh: inhibitors of human APOBEC3G DNA deaminase | Q9HC16 | recombinant A3G, ssDNA deamination FAM/TAMRA fluorescence | inhibition, % at 20 µM | 330,000 compounds, 0.28% hits;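 active = inhibition of at least 40% at 20 µM, with no more than 30% in the related APOBEC3A deaminase screen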;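 also: plate controls were DMSO wells with A3G for no effect and wells lacking A3G enzyme for full effect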
Target sequence (Q9HC16 whole entry, looked up): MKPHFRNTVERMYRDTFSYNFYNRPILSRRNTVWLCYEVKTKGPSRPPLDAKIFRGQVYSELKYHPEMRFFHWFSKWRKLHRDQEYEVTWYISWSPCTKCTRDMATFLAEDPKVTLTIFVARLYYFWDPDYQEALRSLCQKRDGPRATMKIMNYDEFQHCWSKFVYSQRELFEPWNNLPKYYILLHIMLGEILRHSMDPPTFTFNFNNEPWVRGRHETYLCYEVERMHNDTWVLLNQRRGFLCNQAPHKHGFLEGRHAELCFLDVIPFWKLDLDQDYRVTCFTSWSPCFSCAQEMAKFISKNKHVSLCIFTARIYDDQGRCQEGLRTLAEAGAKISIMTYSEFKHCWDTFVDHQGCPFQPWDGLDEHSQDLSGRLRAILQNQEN
PRMT1 inh: PRMT1 (human) inhibition, primary screen; recombinant PRMT1, activity-based probe fluorescence polarization; inhibition, % at 2.79 µM; 370,000 compounds, 1.3% hits; AID 652257;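 active = inhibition above about 21% made by adding two undisclosed values, limit read from the data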
ABHD5 PLIN5 PPI: inhibitors of human ABHD5-perilipin-5 interaction; 360,000 compounds, 0.78% hits; AID 602281; Q00G26+Q8WTS1; Split G. princeps luciferase complementation, luminescence, 4 h; inhibition, % at 4 µM;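 active = inhibition above the mean inhibition across every tested compound plus 3 SD, cut at about 22% in these data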;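 also: 0% = DMSO only wells and the 100% control is not disclosed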
PRMT1 confirm: confirmation of human PRMT1 inhibitors. 3,300 compounds, 42% hits. inhibition, % at 2.79 µM. recombinant His-PRMT1, activity-based probe fluorescence polarization. shares compounds with PRMT1 inh. AID 687036;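 active = mean inhibition across replicates above the hit cutoff derived for the earlier primary screen, cut at about 22% in these data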
The depositor's hits bear a star.

Screening O=C(CSc1nnc(-c2ccccn2)n1-c1ccc(Cl)cc1)Nc1ccc(S(=O)(=O)Nc2nccs2)cc1 returned PRMT1 inh 0.
Screening CC(=O)Nc1ccc(NC(=O)COC(=O)c2ccccc2SCC(=O)N2CCCC2)cc1 returned A3A deaminase -1, HCV core dimer 2, APOBEC3G inh -10, PRMT1 inh 29*, ABHD5 PLIN5 PPI 3 and PRMT1 confirm 24*.
NC(=O)c1c(N)sc2c1CCCC2 was read as A3A deaminase -2, NS3 helicase inh 5, HCV core dimer -3, APOBEC3G inh 6, PRMT1 inh 41*, ABHD5 PLIN5 PPI -2 and PRMT1 confirm 29*.
Screening COc1ccc(CNC(=O)COC(=O)c2cc(-c3ccco3)nc3ccccc23)cc1 returned NS3 helicase inh 17.
`CS(=O)(=O)c1ccc2nc(N)sc2c1` gave A3A deaminase -2, NS3 helicase inh -4, HCV core dimer -2, APOBEC3G inh -5, PRMT1 inh 0 and ABHD5 PLIN5 PPI 1.
Screening O=c1[nH]c(C2CCN(S(=O)(=O)c3ccc(S(=O)(=O)NC4CC4)cc3)CC2)nc2c1nnn2Cc1ccccc1 returned A3A deaminase -2, NS3 helicase inh -23, HCV core dimer 18, APOBEC3G inh -6, PRMT1 inh -1 and ABHD5 PLIN5 PPI 3.
C[C@@H]1CN([C@H](C)CO)C(=O)c2c(c3ccccc3n2C)-c2ccccc2CO[C@H]1CN(C)C(=O)Nc1ccccc1 was read as PRMT1 inh -1 and ABHD5 PLIN5 PPI 5.
`Cc1cccc(/N=C/c2sc3ccccc3c2O)n1` gave A3A deaminase 1, NS3 helicase inh 9, HCV core dimer -21, APOBEC3G inh -4, PRMT1 inh 37*, ABHD5 PLIN5 PPI -2 and PRMT1 confirm 15.
Cc1cnc(C(=O)OCC(=O)Nc2ccc(OCc3ccccc3)cc2)cn1 was read as A3A deaminase -5, APOBEC3G inh -7, PRMT1 inh 0 and ABHD5 PLIN5 PPI -4.
For CCCCCCCCN1C(=O)[C@H](CC(=O)N2CCSCC2)C[C@@]2(C(=O)OC)CCCCC=C12 the results were PRMT1 inh -3 and ABHD5 PLIN5 PPI 10.
`Oc1ccccc1C(=S)N1CCCCC1` gave A3A deaminase -7, NS3 helicase inh 1, HCV core dimer -2, APOBEC3G inh -6, PRMT1 inh 36*, ABHD5 PLIN5 PPI -6 and PRMT1 confirm 20.
For CCOC(=O)C1=C(C)Nc2nc(=S)[nH]n2C1c1ccc(Cl)cc1 (centres undefined) the results were A3A deaminase 1, NS3 helicase inh 12, APOBEC3G inh 28, PRMT1 inh 29*, ABHD5 PLIN5 PPI -6 and PRMT1 confirm 25*.
Screening c1ccc([C@H]2CN3C(=N2)Sc2ccccc23)cc1 returned A3A deaminase -2, APOBEC3G inh -4, PRMT1 inh 29*, ABHD5 PLIN5 PPI -4 and PRMT1 confirm 20.
For CC(=O)c1sc2nsc(SCCN3CCCCC3)c2c1N the results were A3A deaminase -3, NS3 helicase inh -1, HCV core dimer -5, APOBEC3G inh 20, PRMT1 inh 27*, ABHD5 PLIN5 PPI -26 and PRMT1 confirm 4.
c1ccc(NNC2=NCCS2)cc1 was read as A3A deaminase 0, NS3 helicase inh -3, HCV core dimer -12, APOBEC3G inh 26, PRMT1 inh 29*, ABHD5 PLIN5 PPI -7 and PRMT1 confirm 1.
O=C(O)C(c1ccccc1)C(O)c1ccc2c(c1)OCO2 (centres undefined) was read as PRMT1 inh -4 and ABHD5 PLIN5 PPI 2.
`COc1ccc(CNC(=O)c2cc3c(=O)n4ccccc4nc3n(Cc3ccco3)c2=N)cc1` gave NS3 helicase inh 2.
O=C(/C=C/c1ccco1)NCc1ccc(F)cc1 was read as A3A deaminase 0, NS3 helicase inh 13, HCV core dimer 0, APOBEC3G inh -8, PRMT1 inh 38*, ABHD5 PLIN5 PPI 17 and PRMT1 confirm 15.
CN(CCCN1CCOCC1)C(=O)c1cc(COc2ccc(F)cc2F)on1 was read as A3A deaminase -4, NS3 helicase inh 2, HCV core dimer 11, APOBEC3G inh -2, PRMT1 inh 29*, ABHD5 PLIN5 PPI 0 and PRMT1 confirm 2.
For O=C1C2C3C=CC(C3=C3CCCCC3)C2C(=O)N1Cc1ccccc1 (centres undefined) the results were A3A deaminase -5, NS3 helicase inh -1, HCV core dimer 4, APOBEC3G inh -3, PRMT1 inh 36*, ABHD5 PLIN5 PPI 3 and PRMT1 confirm 3.
O=C(NCCc1ccccc1F)C1CCCN(c2nc3ccccc3s2)C1 (centres undefined) was read as A3A deaminase -3, NS3 helicase inh -12, HCV core dimer 3, APOBEC3G inh -4, PRMT1 inh -4 and ABHD5 PLIN5 PPI -6.
O=c1[nH]nnc2cc(Cl)ccc12 was read as PRMT1 inh -3 and ABHD5 PLIN5 PPI 8.
`O=C(O)C(c1ccccc1)N1C(=O)/C(=C\c2ccc(O)c(O)c2)SC1=S` (centres undefined) gave A3A deaminase 0, NS3 helicase inh -10, HCV core dimer -16, APOBEC3G inh -3, PRMT1 inh 39*, ABHD5 PLIN5 PPI -2 and PRMT1 confirm 45*.
Screening CC1(C)SCC(C(=O)O)N1C=O (centres undefined) returned A3A deaminase -2, NS3 helicase inh 6, HCV core dimer -4, APOBEC3G inh -6, PRMT1 inh 26*, ABHD5 PLIN5 PPI -10 and PRMT1 confirm 2.
Screening CCCOc1ccc(N2C(=O)CC(N3CCOCC3)C2=O)cc1 (centres undefined) returned A3A deaminase 1, NS3 helicase inh 2, HCV core dimer -2, APOBEC3G inh 0, PRMT1 inh 8 and ABHD5 PLIN5 PPI 0.
`O=C(OCC(=O)C12CC3CC(CC(C3)C1)C2)c1ccc(CO)cc1` gave A3A deaminase 6, APOBEC3G inh 4, PRMT1 inh 1 and ABHD5 PLIN5 PPI 5.
O=C(O)CCSCC(=O)c1ccc2c(c1)OCCO2 was read as A3A deaminase 0, NS3 helicase inh 16, HCV core dimer 6, APOBEC3G inh -3, PRMT1 inh 32*, ABHD5 PLIN5 PPI -7 and PRMT1 confirm 4.
`CC(=O)c1c(C)[nH]c(=S)c(C#N)c1-c1ccc(Cl)cc1` gave A3A deaminase -4, NS3 helicase inh -3, HCV core dimer 13, APOBEC3G inh -8, PRMT1 inh -1 and ABHD5 PLIN5 PPI -7.
`COc1ccc(NC(=O)CSc2nnc(-c3cccs3)n2N)c(OC)c1` gave A3A deaminase -2, HCV core dimer -4, APOBEC3G inh -7, PRMT1 inh 7 and ABHD5 PLIN5 PPI -9.
CCOC(=O)N1CCN(C(=O)c2ccc3oc(CCCc4ccccc4)nc3c2)CC1 was read as A3A deaminase 2, NS3 helicase inh 15, HCV core dimer 2, APOBEC3G inh -7, PRMT1 inh 31*, ABHD5 PLIN5 PPI -2 and PRMT1 confirm -1.
Cc1c(Cl)cccc1NC(=O)CSCc1cc(=O)[nH][nH]1 was read as A3A deaminase 1, NS3 helicase inh 23, HCV core dimer -4, APOBEC3G inh -1, PRMT1 inh 28*, ABHD5 PLIN5 PPI -13 and PRMT1 confirm 6.

Screening results (PubChem BioAssay)
